Measured values as given in ChEMBL document CHEMBL1158389, “Highly twisted adamantyl arotinoids: synthesis, antiproliferative effects and RXR transactivation profiles” (Eur J Med Chem, 2009).
The source made the active and inactive calls. The calls are words filed in the database; no cut-off is given here.

What was measured:
Jurkat [1] = experiment: Antiproliferative activity against human Jurkat T cells at 62.5 nM after 48 hrs by MTT assay; type: functional, cell-based
Procedure, shortened: (§1)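 Jurkat T cells were resuspended at 10^5 cells/mL in RPMI with 0.5% FBS (10,000/well) and seeded immediately before dosing at 62.5 nM–2 μM for two days. Viability was read by MTT (4 h, 37 °C), formazan dissolved in 10% SDS/10 mM HCl, A595 with cell-free background subtracted. Values are relative to DMSO controls (≤0.1% v/v); at least two experiments in triplicate.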

Jurkat [2] = experiment: Antiproliferative activity against human Jurkat T cells after 48 hrs by MTT assay
Jurkat [3] = experiment: Induction of apoptosis in human Jurkat T cells assessed as induction of DEVDase activity at 4 uM after 4 hrs by fluorescence assay; type: functional, cell-based
Procedure, shortened: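 Jurkat cells (40,000/well, 10^6 cells/mL, RPMI with 0.5% FBS) were treated for 4 h; controls got 0.1% DMSO. Lysis was in CE buffer (PIPES pH 7, NP-40, cytochalasin B, protease inhibitors) for 30 min at 4 °C. Lysates were mixed with 2x caspase buffer (HEPES pH 7.4, CHAPS, sucrose) holding 100 μM Ac-DEVD-AFC and incubated at 37 °C for 30 min. AFC was read every 2 min, ex 390/em 510 nm.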

Jurkat [4] = experiment: Antiproliferative activity against human Jurkat T cells at 2 uM after 48 hrs by MTT assay; type: functional, cell-based; procedure, shortened: as §1

| SMILES | Activity (Jurkat [1]) | IC50 (Jurkat [2]) | Activity (Jurkat [3]) | Activity (Jurkat [4]) |
| --- | --- | --- | --- | --- |
| COCCOCOc1cc(C)c(-c2ccc3cc(C(=O)O)ccc3c2Cl)cc1C12CC3CC(CC(C3)C1)C2 | inactive | 707 nM | Active |  |
| COCCOCOc1cc(C)c(-c2ccc(CC(=O)O)cc2Cl)cc1C12CC3CC(CC(C3)C1)C2 |  |  |  | Active |
